Rows were chosen to be rich in hits. Some 4.4% of all compounds tested hit in one or more screens of this group.
Tb MetRS inh: T. brucei MetRS inhibitors, primary screen, biochemical, luminescence | AID 624268, 2012 | 360,000 tested, 0.4% active | inhibition, % at 11.9 µM | purified T. brucei MetRS, ATP depletion, Kinase-Glo luminescence;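 active = inhibition above a per-plate cutoff of the control wells' mean inhibition plus 3 SD, cut at about 5.5% in these data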
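Measured by: Kinase-Glo luciferase luminescence reporting remaining unconsumed ATP. Material: purified T. brucei MetRS enzyme. Doses: 11.9 µM compound single dose, 0.9% DMSO. Medium: HEPES buffer containing pyrophosphatase, BSA, spermine, DTT. Times: 15 min preincubation, 2 h reaction, all 25 °C. Reagent: methionine, ATP and bulk E. coli tRNA.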
MsrA inhibitor: bovine MsrA enzyme inhibitors, primary screen, biochemical, absorbance, HTS. 360,000 tested, 0.75% active. inhibition, % at 15.5 µM. Methionine sulfoxide reductase A (Bos taurus). AID 651718, 2012. purified bovine MsrA, absorbance read-out; in the data active = inhibition above about 4.5%
HTR2A ag: mouse Htr2a agonists via beta-arrestin recruitment, primary screen, cell-based, luminescence | 360,000 tested, 0.66% active | AID 624169, 2012 | 5-hydroxytryptamine receptor 2A (Mus musculus), P35363 | CHO-K1 mHTR2A beta-arrestin complementation; percent of 30 µM serotonin response | activation, % at 7.6 µM;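 active = activation above a run cutoff, the mean activation of all tested compounds plus 3 SD, cut at about 14% in these data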
AHR act: AHR activators, primary screen, cell-based, luminescence, luciferase reporter, human; 320,000 tested, 2.5% active; AHR-responsive luciferase reporter cells; activation, % at 5 µM; in the data active = activation above about 47%
Target sequence (P35869 whole entry, looked up): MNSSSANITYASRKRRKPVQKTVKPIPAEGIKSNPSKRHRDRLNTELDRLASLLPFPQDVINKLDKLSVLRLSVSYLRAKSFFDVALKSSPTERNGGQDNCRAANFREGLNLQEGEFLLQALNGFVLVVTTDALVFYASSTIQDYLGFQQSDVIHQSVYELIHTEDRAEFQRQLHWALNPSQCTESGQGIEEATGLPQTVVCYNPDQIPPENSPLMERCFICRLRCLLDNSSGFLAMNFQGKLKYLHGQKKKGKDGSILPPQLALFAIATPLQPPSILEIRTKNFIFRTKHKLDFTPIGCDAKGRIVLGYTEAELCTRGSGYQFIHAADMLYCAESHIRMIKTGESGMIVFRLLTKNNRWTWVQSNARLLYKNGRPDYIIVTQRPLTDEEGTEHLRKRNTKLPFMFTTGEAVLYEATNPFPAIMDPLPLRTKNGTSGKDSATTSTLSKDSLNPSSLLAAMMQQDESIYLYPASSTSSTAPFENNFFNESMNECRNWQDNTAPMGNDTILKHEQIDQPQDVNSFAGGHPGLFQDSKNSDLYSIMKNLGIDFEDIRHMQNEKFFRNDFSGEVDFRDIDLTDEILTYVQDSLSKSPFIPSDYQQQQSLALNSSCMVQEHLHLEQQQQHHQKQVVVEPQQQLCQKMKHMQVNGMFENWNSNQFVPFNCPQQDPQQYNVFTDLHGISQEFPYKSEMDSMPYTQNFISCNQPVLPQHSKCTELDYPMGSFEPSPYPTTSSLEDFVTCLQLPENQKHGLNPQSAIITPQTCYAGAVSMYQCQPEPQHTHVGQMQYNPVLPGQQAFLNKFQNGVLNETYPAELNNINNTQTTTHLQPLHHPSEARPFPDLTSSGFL
AI-2 QS mod: Vibrio harveyi AI-2 quorum sensing modulators, primary screen, JMH597 strain, luminescence/OD600 ratio | Vibrio harveyi JMH597 AI-2 luminescence/OD600 ratio, 9 h; active compounds read low; strain lacks LuxN and CqsS sensors; 0 = neutral-control median | activity change, % at 7.5 µM | 300,000 tested, 0.4% active | AID 2094, 2009; in the data active = activity change below about -75%, passing the limit was not always enough;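 note: luminescence divided by OD600 gain over 9 h not by final OD600 alone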
bovine MsrA act: bovine MsrA enzyme activators, primary screen, biochemical, absorbance, HTS; Methionine sulfoxide reductase A (Bos taurus); purified bovine MsrA, absorbance read-out; activation, % at 10.6 µM; 360,000 tested, 0.3% active; AID 602163, 2012; in the data active = activation above about 7.5%
Of the large screens only hits and unclear results are named; the others gave an inactive call.

Cc1ccccc1-n1nc2c(c1NC(=O)COc1ccc(Cl)cc1)CS(=O)C2 (centres undefined)	none
COc1cc(OC)cc(-c2nnc(SCC(=O)N3CCOCC3)o2)c1	none
O=C(/C=C/c1ccco1)Nc1nnc(-c2ccco2)s1	none
Cc1ccc(C(=O)N2CCC[C@@H]2C(=O)N2CCC[C@@H]2C(=O)NCc2ccccc2)cc1C	none (no result: Tb MetRS inh, HTR2A ag, AHR act, AI-2 QS mod, bovine MsrA act)
N#Cc1c(NC(=O)c2ccccc2Cl)n(Cc2ccccc2)c2nc3ccccc3nc12	Tb MetRS inh 6.8 (no result: AI-2 QS mod)
COc1ccc2nc(C)c3cc(C)oc3c2c1	none (no result: AI-2 QS mod)
Cc1ccc(/C=N/NC(=O)c2cccc(NC(=O)c3ccccc3C)c2)o1	none
COc1ccc2nc(-c3ccc(CN4CCC(c5nc6ccccc6[nH]5)CC4)cc3)c(-c3ccccc3)nc2c1	none (no result: Tb MetRS inh, HTR2A ag, AHR act, AI-2 QS mod, bovine MsrA act)
COc1ccc(C)cc1NC(=O)Nc1ccc2c(c1)CCC2	AHR act 77
O=C(Nc1cccnc1)c1ccccc1O	AHR act 54
Cc1ccc2oc(-c3cccc(NC(=O)c4ccc(Br)o4)c3)nc2c1	AHR act 60
Cc1oc(-c2ccc(Cl)cc2)cc1-c1nn2c(-c3ccoc3C)nnc2s1	AHR act 52.0
CCOC(=O)c1cnc(-c2ccccc2)nc1N1CCOCC1	AHR act 48
C=CCn1c(=O)c(C(=O)NCCc2ccc(Cl)cc2)c(O)c2cc(OC)c(OC)cc21	none
COc1ccc(C(=O)OCC(N)=O)cc1[N+](=O)[O-]	none
COc1ccc(CC(=O)NCc2nc(-c3ccccc3)no2)cc1	AI-2 QS mod -77
COc1ccc(-c2cc3ccccc3oc2=O)cc1	none
CCn1nc(NC(=O)c2ccncc2)c2cc3cc(C)ccc3nc21	AHR act 62.4
CCC(C)Sc1ccc([C@H]2N[C@@](Cc3ccccc3)(C(=O)OC)[C@H]3C(=O)N(CC)C(=O)[C@@H]23)cc1 (some centres undefined)	none
CCC(C(=O)NCCCN1CC(C)CC(C)C1)n1ncn2c(cc3occc32)c1=O (centres undefined)	none
CC1CCCC(NC(=O)COC(=O)/C=C/c2ccc([N+](=O)[O-])cc2)C1C (centres undefined)	none (no result: AI-2 QS mod)
[O-]/[N+](=C/c1ccc(F)cc1)c1ccc(Cl)cc1	AHR act 64 (no result: MsrA inhibitor)
O=C(/C=C/c1ccc([N+](=O)[O-])cc1)OCC(=O)N1CCCC1	none (no result: AI-2 QS mod)
Cc1cc2nc(-c3cccnc3SCC(=O)NC(C)C)[nH]c2cc1C	AHR act 53.5
Cc1ccc(S(=O)(=O)N2c3ccccc3NC(=O)C2CC(=O)Nc2ccccc2)cc1 (centres undefined)	AHR act 64
CCc1ccc2[nH]c(C(=O)Nc3ccc(Br)c(C)n3)cc2c1	none (no result: AHR act)
O=C(CSc1ccc2nnc(-c3cccnc3)n2n1)NCc1ccc2c(c1)OCO2	none
Cc1nn(CC(=O)NCCC2=CCCCC2)c(C)c1[N+](=O)[O-]	none
CSc1ncccc1C(=O)N1CCCC(N2CCN(c3ccccc3F)CC2)C1 (centres undefined)	none
COc1ccc(Cl)cc1Nc1nc(-c2cccnc2)cs1	none
O=C(Cn1nc(-c2ccccc2)ccc1=O)NCc1ccc(F)cc1	none
O=C(N/N=C/c1cn(-c2ccccc2)nc1-c1cc2ccccc2o1)c1ccncc1	AHR act 68
Oc1ccc2ccccc2c1C=NCc1cn2ccsc2n1	AHR act 66
Cc1ccc2nc(-c3ccccn3)oc2c1	AHR act 61
O=C(c1ccco1)N1CCN(Cc2c(Cl)cccc2Cl)CC1	none
Oc1ccc(C=Nc2ccccc2-c2nc3ccccc3[nH]2)cc1	AHR act 74
Cc1nn(CC(=O)Nc2ccccc2)c(=O)c2ccccc12	AI-2 QS mod -88
CCCn1cnc2cc(NCc3ccc(Br)cc3)ccc21	AHR act 87
COc1cc(Nc2nnc(C)s2)c(Cl)cc1Cl	AHR act 71
Cc1ccc2nc(SCC(=O)c3cc(C)n(C)c3C)[nH]c2c1	AHR act 51.7
COC(C)(C)[C@H](O)COc1c2ccoc2cc2oc(=O)ccc12	AHR act 57.2
Cc1nn(CCC#N)c2nc(-c3ccccc3)cc(C(F)(F)F)c12	none
CC1=Nc2cc(C(=O)NCc3ccco3)ccc2Sc2ccc(C)cc21	AI-2 QS mod -98.4
C/C=C(\C)C(=O)OC1CC(C)(C)C[C@H]2C3=CC[C@@H]4[C@@]5(C)CCC(O[C@@H]6O[C@@H](C(=O)O)[C@@H](O)C(O[C@@H]7OC[C@H](O)[C@@H](O)[C@@H]7O[C@@H]7OC(CO)C(O)[C@@H](O)[C@@H]7O)C6O[C@@H]6OC(CO)C(O)C(O)C6O)[C@@](C)(CO)[C@@H]5CC[C@]4(C)[C@]3(C)CC(O)[C@@]12CO (some centres undefined)	none (no result: AI-2 QS mod)
CCCN1CCCCC(NC(=O)c2c(F)cccc2F)C1=O (centres undefined)	none (no result: Tb MetRS inh, HTR2A ag, AHR act, AI-2 QS mod, bovine MsrA act)
Cc1nnc(NC(=O)c2csc3c2CCCC3)s1	AHR act 55.2 (no result: Tb MetRS inh, HTR2A ag, bovine MsrA act)
Cc1nc2oc3ccccc3c(=O)c2c(=O)n1Cc1ccccc1	none
CCN(CC)C(=O)Oc1ccc(Br)cc1C(=O)Nc1ccc(F)cc1F	AHR act 89
COc1ccc(C(=O)/C=C/c2cccs2)c(OC(=O)N2CCOCC2)c1	none
O=C1NC(c2ccc3c(c2)OCO3)Nc2ccccc21 (centres undefined)	AHR act 145.3
COc1ccc(Nc2nnc(-c3ccc(C(N)=O)cc3)c3ccccc23)cc1	none
C[C@H]1CN([C@@H](C)CO)C(=O)CCCn2nncc2CO[C@@H]1CN(C)Cc1ccc2cccnc2c1	none (no result: Tb MetRS inh, HTR2A ag, AHR act, AI-2 QS mod, bovine MsrA act)
CCS(=O)(=O)N(C)C[C@@H]1OCc2ccccc2-c2c(n(C)c3ccccc23)C(=O)N([C@H](C)CO)C[C@@H]1C	none (no result: Tb MetRS inh, HTR2A ag, AHR act, AI-2 QS mod, bovine MsrA act)
N/C(Cc1nc(-c2ccc(Br)cc2)cs1)=N\O	AHR act 54
Cn1cccc1/C=N/n1c(-c2ccccc2)n[nH]c1=S	none
CN1OC[C@@H]2CN3C(=NCCc4ccccc4)Sc4ccccc4[C@@H]3C[C@@H]21	none (no result: Tb MetRS inh, HTR2A ag, AHR act, AI-2 QS mod, bovine MsrA act)
CCOc1ccccc1NC(=O)c1oc2ccccc2c1NC(=O)C1CCCO1 (centres undefined)	AHR act 49
O=C(Nc1nc2ccccc2[nH]1)c1cc2ccccc2o1	AHR act 56.4
CCCNC(=O)c1ccc2c(=O)c(O)c(-c3ccc(F)cc3)[nH]c2c1	AHR act 70 (no result: MsrA inhibitor)
CCc1cccc(NC(=O)c2cnn(-c3ccccc3)c2C)c1	none
CCc1ccc2[nH]c(O)c(N=Nc3nc(-c4ccccc4)cs3)c2c1	AHR act 63
CN(C)c1nc2ccccc2c(N)c1-c1ccccc1	AHR act 55.1 (no result: MsrA inhibitor, AI-2 QS mod)

Compound activity: PubChem BioAssay, several laboratories
